Measurements as given in ChEMBL document CHEMBL1123988, “Studies on antifungal agents. 23. Novel substituted 3,5-diphenyl-3-(1H-imidazol-1-ylmethyl)- 2-alkylisoxazolidine derivatives” (1988).
In brackets after ≈: the same amount, converted by molar mass.

Columns and labels:
Aspergillus fumigatus = assay: In vitro antifungal activity against Aspergillus fumigatus ATCC 28212; assay type: functional
How it was run: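 Agar-well MIC with Antibiotic Medium 3 + 2% agar containing compound at 70 to 0.2 µg/mL, using four- or six-point dilutions. Mold was grown about 1 week on Potato Flake Agar at 26 °C, swabbed into sterile water, counted by hemacytometer and adjusted to 1 × 10^4 cells/mL. MIC was the lowest dilution without visible growth.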

Candida albicans [1] = assay: In vitro antifungal activity against Candida albicans ATCC 10259; assay type: functional
How it was run: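 Yeast was cultured overnight on Potato Flake Agar at 26 °C, swabbed into sterile water, counted by hemacytometer and diluted to 1 × 10^4 cells/mL. Wells (24-well) contained Antibiotic Medium 3 + 2% agar with compound at 70 to 0.2 µg/mL, in four- or six-point series. Each well got 0.05 mL and was held at 26 °C until control growth was visible. MIC was the lowest concentration with no visible growth.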

Candida albicans [2] = assay: In vitro antifungal activity against Candida stellatoidea ATCC 36232; assay type: functional
How it was run: (§1)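 Solid agar MIC in 24-well plates. Compound was diluted 10-fold into Antibiotic Medium 3 + 2% agar at 70 to 0.2 µg/mL, using four- or six-point schemes, with a ketoconazole control. The organism was grown on Potato Flake Agar at 26 °C, counted by hemacytometer and diluted to 1 × 10^4 cells/mL. Wells received 0.05 mL and were incubated at 26 °C until control growth appeared. MIC was the lowest dilution with no visible growth.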

Epidermophyton floccosum = assay: In vitro antifungal activity against Epidermophyton floccosum ATCC E-18397; assay type: functional; how it was run: as §1
Microsporum canis = assay: In vitro antifungal activity against Microsporum canis ATCC 44459; assay type: functional; how it was run: as §1
Microsporum audouinii = assay: In vitro antifungal activity against Microsporum audouinii ATCC 9079; assay type: functional; how it was run: as §1
Trichophyton benhamiae = assay: (§2) In vitro antifungal activity against Trichophyton mentagrophytes ATCC 9533; assay type: functional, Arthroderma benhamiae; how it was run: as §1
Trichophyton rubrum = assay: In vitro antifungal activity against Trichophyton rubrum ATCC 18762; assay type: functional
How it was run: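 Dermatophyte was grown about 2 weeks on Potato Flake Agar at 26 °C, washed off the plate with sterile water and diluted to 1 × 10^4 cells/mL by hemacytometer count. Agar wells (Antibiotic Medium 3 + 2% agar, compound 70 to 0.2 µg/mL, four- or six-point) were inoculated with 0.05 mL and incubated at 26 °C until controls grew. MIC was the lowest dilution showing no visible growth.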

[3] = system: Trichophyton schoenleinii; assay: In vitro antifungal activity against Trichophyton schoenleinii ATCC 22775; assay type: functional; how it was run: as §1
Trichophyton tonsurans [4] = assay: (§3) In vitro antifungal activity against Trichophyton tonsurans ATCC 9085; assay type: functional; how it was run: as §1
Candida albicans [5] = assay: Antifungal activity in rat vaginal candidasis, 2 day postinfection with Candida. albicans SOB FM-391; assay type: functional
How it was run: (§4)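 Ovariectomized female Sprague–Dawley rats (170–230 g), eight per group, kept in pseudoestrus with weekly sc estradiol valerate (0.5 mg). Intravaginal challenge on day 4 with 1 × 10^7 organisms in 0.1 mL RPMI+. Oral dosing at 20 mg/kg in 1% (carboxymethyl)cellulose, twice daily for 7 days from 24 h post-infection. Vaginal swabs in PBS were serially diluted and plated on SDA for 48 h at 24–26 °C. Read-out is log10 organisms/mL lavage fluid.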

Candida albicans [6] = assay: Antifungal activity in rat vaginal candidasis, 3 day postinfection with Candida. albicans SOB FM-391; assay type: functional; how it was run: as §4
Candida albicans [7] = assay: Antifungal activity in rat vaginal candidasis, 4 day postinfection with Candida. albicans SOB FM-391; assay type: functional; how it was run: as §4
Candida albicans [8] = assay: Antifungal activity in rat vaginal candidasis, 7 day postinfection with Candida. albicans SOB FM-391; assay type: functional; how it was run: as §4
Candida albicans [9] = assay: Antifungal activity in rat vaginal candidasis, 8 day postinfection with Candida. albicans SOB FM-391; assay type: functional; how it was run: as §4
Candida albicans [10] = assay: Antifungal activity in rat vaginal candidasis, 1 day postinfection with Candida. albicans SOB FM-391; assay type: functional; how it was run: as §4
[11] = as §2; assay type: functional, Arthroderma benhamiae; conditions: Trichophyton benhamiae; how it was run: as §1
Trichophyton tonsurans [12] = assay: as §3; assay type: functional; remark: listed apart in the source
How it was run: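 Solid agar MIC in 24-well plates. Compound was diluted 10-fold into Antibiotic Medium 3 + 2% agar, using either a […] or a 70/20/7/2/0.7/0.2 µg/mL scheme. Cells counted by hemacytometer were diluted to 1 × 10^4 cells/mL, and 0.05 mL was inoculated. Plates were incubated at 26 °C until compound-free controls grew. MIC is the lowest dilution with no visible growth.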

Trichophyton tonsurans [13] = assay: In vitro antifungal activity against Trichophyton tonsurans ATCC 9085
[14] = system: Trichophyton schoenleinii; assay: In vitro antifungal activity against Trichophyton schoenleinii ATCC 22775

| SMILES | MIC (Aspergillus fumigatus) [µg/mL] | MIC (Candida albicans [1]) [µg/mL] | MIC (Candida albicans [2]) [µg/mL] | MIC (Epidermophyton floccosum) [µg/mL] | MIC (Microsporum canis) [µg/mL] | MIC (Microsporum audouinii) [µg/mL] | MIC (Trichophyton benhamiae) [µg/mL] | MIC (Trichophyton rubrum) [µg/mL] | MIC [3] [µg/mL] | MIC (Trichophyton tonsurans [4]) [µg/mL] | Log (Candida albicans [5]) | Log (Candida albicans [6]) | Log (Candida albicans [7]) | Log (Candida albicans [8]) | Log (Candida albicans [9]) | Log (Candida albicans [10]) | MIC [11] [µg/mL] | MIC (Trichophyton tonsurans [12]) [µg/mL] | MIC (Trichophyton tonsurans [13]) [µg/mL] | MIC [14] [µg/mL] |
| --- | --- | --- | --- | --- | --- | --- | --- | --- | --- | --- | --- | --- | --- | --- | --- | --- | --- | --- | --- | --- |
| CN1O[C@H](c2c(Cl)cccc2Cl)C[C@@]1(Cn1ccnc1)c1ccc(Cl)cc1 | 2 (≈ 4.73 µM) | 7 (≈ 16.6 µM) | 7 (≈ 16.6 µM) | 0.7 (≈ 1.66 µM) | 2 (≈ 4.73 µM) | 20 (≈ 47.3 µM) | 7 (≈ 16.6 µM) | 0.7 (≈ 1.66 µM) | 7 (≈ 16.6 µM) | 0.7 (≈ 1.66 µM) |  |  |  |  |  |  |  |  |  |  |
| CN1O[C@H](c2ccc(Cl)cc2)C[C@@]1(Cn1ccnc1)c1ccc(Cl)cc1 | 7 (≈ 18 µM) | 7 (≈ 18 µM) | 2 (≈ 5.15 µM) | < 0.2 | 2 (≈ 5.15 µM) | 2 (≈ 5.15 µM) | < 0.2 | 0.7 (≈ 1.8 µM) | 0.7 (≈ 1.8 µM) | < 0.2 | 4 | 3.6 | 3.4 | 3.3 | 1.8 | 4.7 |  |  |  |  |
| CN1O[C@H](c2ccccc2Cl)C[C@@]1(Cn1ccnc1)c1ccc(Cl)cc1 | 7 (≈ 18 µM) | 7 (≈ 18 µM) | 0.7 (≈ 1.8 µM) | < 0.2 | 2 (≈ 5.15 µM) | 2 (≈ 5.15 µM) | < 0.2 | 0.7 (≈ 1.8 µM) | 0.7 (≈ 1.8 µM) | < 0.2 |  |  |  |  |  |  |  |  |  |  |
| Cc1ccc([C@H]2C[C@@](Cn3ccnc3)(c3ccc(Cl)cc3)N(C)O2)cc1 | 70 (≈ 190 µM) | 20 (≈ 54.4 µM) | 0.7 (≈ 1.9 µM) | 2 (≈ 5.44 µM) | 7 (≈ 19 µM) | 20 (≈ 54.4 µM) |  | 2 (≈ 5.44 µM) | 2 (≈ 5.44 µM) |  |  |  |  |  |  |  | 2 (≈ 5.44 µM) | 2 (≈ 5.44 µM) |  |  |
| Cc1ccc([C@@H]2C[C@@](Cn3ccnc3)(c3ccc(Cl)cc3)N(C)O2)cc1 | 70 (≈ 190 µM) | 7 (≈ 19 µM) | 0.7 (≈ 1.9 µM) | 0.7 (≈ 1.9 µM) | 7 (≈ 19 µM) | 7 (≈ 19 µM) | 0.7 (≈ 1.9 µM) | 2 (≈ 5.44 µM) | 2 (≈ 5.44 µM) | 0.7 (≈ 1.9 µM) |  |  |  |  |  |  |  |  |  |  |
| Fc1ccc([C@]2(Cn3ccnc3)C[C@@H](c3ccccc3)ON2Cc2ccccc2)cc1 | > 70 | 20 (≈ 48.4 µM) |  |  |  |  |  | 0.7 (≈ 1.69 µM) |  |  |  |  |  |  |  |  |  |  |  |  |
| CN1O[C@H](c2ccccc2)C[C@@]1(Cn1ccnc1)c1ccc(F)cc1 | 20 (≈ 59.3 µM) | 70 (≈ 207 µM) |  |  |  |  |  | 2 (≈ 5.93 µM) |  |  |  |  |  |  |  |  |  |  |  |  |
| CN1O[C@H](c2ccccc2)C[C@@]1(Cn1ccnc1)c1ccc(Cl)cc1 | 70 (≈ 198 µM) | 20 (≈ 56.5 µM) | 7 (≈ 19.8 µM) | 0.7 (≈ 1.98 µM) | 2 (≈ 5.65 µM) | 7 (≈ 19.8 µM) | < 0.2 | 0.7 (≈ 1.98 µM) |  |  |  |  |  |  |  |  |  |  | 0.7 (≈ 1.98 µM) | 2 (≈ 5.65 µM) |
| CN1O[C@@H](c2c(Cl)cccc2Cl)C[C@@]1(Cn1ccnc1)c1ccc(Cl)cc1 | 7 (≈ 16.6 µM) | 7 (≈ 16.6 µM) | 7 (≈ 16.6 µM) | 0.7 (≈ 1.66 µM) | 2 (≈ 4.73 µM) | 20 (≈ 47.3 µM) | 7 (≈ 16.6 µM) | 0.7 (≈ 1.66 µM) | 7 (≈ 16.6 µM) | 0.7 (≈ 1.66 µM) |  |  |  |  |  |  |  |  |  |  |
| CN1O[C@H](c2ccccc2)C[C@@]1(Cn1ccnc1)c1ccccc1 | 70 (≈ 219 µM) | 70 (≈ 219 µM) | 7 (≈ 21.9 µM) | 7 (≈ 21.9 µM) | 7 (≈ 21.9 µM) | 20 (≈ 62.6 µM) | 0.7 (≈ 2.19 µM) | 2 (≈ 6.26 µM) | 7 (≈ 21.9 µM) | 0.7 (≈ 2.19 µM) |  |  |  |  |  |  |  |  |  |  |
| COc1ccc([C@@H]2C[C@@](Cn3ccnc3)(c3ccc(OC)cc3)N(C)O2)cc1 | > 70 | 70 (≈ 184 µM) | 20 (≈ 52.7 µM) | 7 (≈ 18.4 µM) | 20 (≈ 52.7 µM) | 70 (≈ 184 µM) | 20 (≈ 52.7 µM) | 20 (≈ 52.7 µM) | 70 (≈ 184 µM) | 20 (≈ 52.7 µM) |  |  |  |  |  |  |  |  |  |  |
| CC(=O)N1CCN(c2ccc(OCC3COC(Cn4ccnc4)(c4ccc(Cl)cc4Cl)O3)cc2)CC1 (stereo not drawn) [KETOCONAZOLE] | 7 (≈ 13.2 µM) | 20 (≈ 37.6 µM) | 20 (≈ 37.6 µM) | < 0.2 | 2 (≈ 3.76 µM) | 7 (≈ 13.2 µM) | 2 (≈ 3.76 µM) | 0.7 (≈ 1.32 µM) | 0.7 (≈ 1.32 µM) |  | 1.5 | 0.3 | 0 | 0 | 0 | 5 |  | < 0.2 |  |  |
